Reference: article PMC11812931 (CPT: Pharmacometrics & Systems Pharmacology, 2024)
Marks after values point to notes of the source that are not given here.

Experiments:
[1] = PopPK model of MDMA and MDA; format: in vivo, human
How it was run: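 Single-dose plasma data came from 65 healthy volunteers: 16 from the fasted food-effect study and 49 from a randomized, double-blind, placebo-controlled crossover study. The dataset held 2012 MDMA and 1871 MDA samples, excluding BLQ values, samples with missing time and pre-dose concentrations. Modelling used nonlinear mixed effects with first-order conditional estimation with interaction. One- and two-compartment models were tested, with first-order or sequential zero-/first-order absorption.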

[2] = MPKF phase I two-period crossover food effect pharmacokinetic study; format: in vivo, human; details: for AUC0–inf LSM geometric mean ratio (90% CI) / C max LSM geometric mean ratio (90% CI): fed (test) vs fasted (reference); for AUC(0-inf) / Cmax: human, 120 mg; for AUC(0-inf): AUC0–inf; for Cmax: C max
[3] = HVs, single oral dose of 100 mg MDMA HCl, absence of paroxetine; cited from earlier work
[4] = cited from earlier work
[5] = plasma, oral, Median [Min, Max], 120 mg MDMA HCl, Fasted
[6] = plasma, oral, Median [Min, Max], 120 mg MDMA HCl, Fed
[7] = plasma, po, Geo. Mean (Geo. CV%), single oral 120 mg MDMA HCl, Fasted, N = 15
[8] = plasma, po, Geo. Mean (Geo. CV%), single oral 120 mg MDMA HCl, Fed (high-fat/high-calorie meal), N = 14
[9] = MPKF fasted vs NIDA light breakfast
[10] = MPKF fed vs NIDA light breakfast

CC(N)Cc1ccc2c(c1)OCO2 (stereo not drawn) [MDA, 3,4‐methylenedioxyamphetamine]
lower V4 (MDA peripheral volume of distribution) in female subjects ([1]; compared to male): 18% | Body weight effect on CLM, Bootstrap median (95% CI) ([1]; covariate coefficient): 0.585 (0.209, 0.879) | Body weight effect on CLM, Estimate ([1]; covariate coefficient): 0.580 | Body weight effect on QM, Bootstrap median (95% CI) ([1]; covariate coefficient): 1.02 (0.408, 1.63) | Body weight effect on QM, Estimate ([1]; covariate coefficient): 1.00 | Sex effect on V4, Bootstrap median (95% CI) ([1]; female vs male): −0.18 (−0.321, −0.0256) | Sex effect on V4, Estimate ([1]; female vs male): −0.181 | Vd ([1]; human, plasma, oral): 20.8 L | clearance ([1]; human, plasma, oral): 582 mL/min | IIV on CLM, Estimate ([1]; inter-individual variability): 32.0 ^ b , ^ c %CV | IIV on QM, Estimate ([1]; inter-individual variability): 46.8 ^ b , ^ d %CV | IIV on V4, Estimate ([1]; inter-individual variability): 35.2 ^ c , ^ d %CV | CLM, Bootstrap median (95% CI) ([1]; n = 1000 bootstrap): 36.1 (33.5, 38.8) L/h | QM, Bootstrap median (95% CI) ([1]; n = 1000 bootstrap): 83.9 (68.8, 103) L/h | V3, Bootstrap median (95% CI) ([1]; n = 1000 bootstrap): 20.8 (11.9, 28.4) L | V4, Bootstrap median (95% CI) ([1]; n = 1000 bootstrap): 213 (181, 246) L | AUC0–inf LSM geometric mean ratio (90% CI) [2]: 0.99 (0.93–1.06) | C max LSM geometric mean ratio (90% CI) [2]: 0.96 (0.90–1.03) | AUC(0-inf) [2, 5]: 0.358 µg·h/mL | AUC(0-inf) [2, 6]: 0.343 µg·h/mL | Cmax [2, 5]: 0.0125 µg/mL | AUC(0-inf) [2, 7]: 0.33 µg·h/mL | AUC(0-inf) [2, 8]: 0.369 µg·h/mL

CNC(C)Cc1ccc2c(c1)OCO2 (stereo not drawn) [MDMA, 3,4‐methylenedioxymethamphetamine]
fmet (fraction of MDMA metabolized to MDA) ([1]; FIXED in the model): 0.1 FIXED | faster absorption in fasted subjects ([1]; MPKF fasted compared to NIDA light breakfast): 193% | Fasted status effect on ka, Bootstrap median (95% CI) [1, 9]: 1.08 (0.277, 4.31) | Fasted status effect on ka, Estimate [1, 9]: 1.93 | Fed status effect on ka, Bootstrap median (95% CI) [1, 10]: −0.496 (−0.645, −0.239) | Fed status effect on ka, Estimate [1, 10]: −0.484 | Study effect on V2/F, Bootstrap median (95% CI) ([1]; MPKF vs NIDA): −0.267 (−0.342, −0.19) | Study effect on V2/F, Estimate ([1]; MPKF vs NIDA): −0.263 | lower MDMA CL/F for MPKF subjects ([1]; compared to NIDA): 36% | lower MDMA V2/F for MPKF subjects ([1]; compared to NIDA): 26% | Body weight effect on V2/F, Bootstrap median (95% CI) ([1]; covariate coefficient): 0.884 (0.6, 1.11) | Body weight effect on V2/F, Estimate ([1]; covariate coefficient): 0.885 | ALAG1 (absorption lag time), Estimate ([1]; final MDMA PopPK model): 0.322 h | CL/F, Estimate ([1]; final MDMA PopPK model): 41.5 L/h | D1 (duration of zero order input), Estimate ([1]; final MDMA PopPK model): 0.304 h | V2/F, Estimate ([1]; final MDMA PopPK model): 462 L | ka, Estimate ([1]; final MDMA PopPK model): 1.17 h⁻¹ | IIV on CL/F, Estimate ([1]; inter-individual variability): 30.5 ^a %CV | IIV on D1, Estimate ([1]; inter-individual variability): 153 %CV | IIV on KA, Estimate ([1]; inter-individual variability): 60.2 %CV | IIV on V2/F, Estimate ([1]; inter-individual variability): 19.9 ^a %CV | ALAG1, Bootstrap median (95% CI) ([1]; n = 1000 bootstrap): 0.323 (0.273, 0.358) h | CL/F, Bootstrap median (95% CI) ([1]; n = 1000 bootstrap): 41.8 (37.7, 45.8) L/h | D1, Bootstrap median (95% CI) ([1]; n = 1000 bootstrap): 0.271 (0.141, 0.485) h | V2/F, Bootstrap median (95% CI) ([1]; n = 1000 bootstrap): 461 (429, 496) L | ka, Bootstrap median (95% CI) ([1]; n = 1000 bootstrap): 1.17 (0.969, 1.43) 1/h | CL/F (apparent oral clearance) [3]: 36.3 L/h | CLR (renal clearance) [3]: 9.40 L/h | effective dose (as low as) [4]: ≥ 75 mg HCl | tolerated dose (as high as) ([4]; split dose): ≤ 225 mg HCl | AUC0–inf LSM geometric mean ratio (90% CI) [2]: 0.99 (0.94–1.04) | C max LSM geometric mean ratio (90% CI) [2]: 0.97 (0.92–1.01) | T max delay following administration with food ([2]; fed vs fasted): 2 h | AUC(0-inf) [2, 5]: 3.73 µg·h/mL | Cmax [2, 5]: 0.234 µg/mL | Cmax [2, 6]: 0.23 µg/mL | AUC(0-inf) [2, 7]: 3.39 µg·h/mL | AUC(0-inf) [2, 8]: 3.32 µg·h/mL | T max, Median [Min, Max] ([2]; plasma, 120 mg MDMA HCl, Fasted): 2.1 [2.0, 8.0] h | adverse events (AE) severity ([2]; single 120 mg MDMA HCl, healthy volunteers): mild in severity and resolved
